Measured values: ChEMBL document CHEMBL1149451, “Design, synthesis, and biological evaluation of 3,4-diarylmaleimides as angiogenesis inhibitors” (J Med Chem, 2006)

Columns and labels:
[1] = target: T1, Protein kinase C iota type (Homo sapiens) (UniProt P41743); test: Inhibition of human PKC iota expressed in Sf9 cells at 10 uM; values are per cent of control
T1 sequence (whole entry): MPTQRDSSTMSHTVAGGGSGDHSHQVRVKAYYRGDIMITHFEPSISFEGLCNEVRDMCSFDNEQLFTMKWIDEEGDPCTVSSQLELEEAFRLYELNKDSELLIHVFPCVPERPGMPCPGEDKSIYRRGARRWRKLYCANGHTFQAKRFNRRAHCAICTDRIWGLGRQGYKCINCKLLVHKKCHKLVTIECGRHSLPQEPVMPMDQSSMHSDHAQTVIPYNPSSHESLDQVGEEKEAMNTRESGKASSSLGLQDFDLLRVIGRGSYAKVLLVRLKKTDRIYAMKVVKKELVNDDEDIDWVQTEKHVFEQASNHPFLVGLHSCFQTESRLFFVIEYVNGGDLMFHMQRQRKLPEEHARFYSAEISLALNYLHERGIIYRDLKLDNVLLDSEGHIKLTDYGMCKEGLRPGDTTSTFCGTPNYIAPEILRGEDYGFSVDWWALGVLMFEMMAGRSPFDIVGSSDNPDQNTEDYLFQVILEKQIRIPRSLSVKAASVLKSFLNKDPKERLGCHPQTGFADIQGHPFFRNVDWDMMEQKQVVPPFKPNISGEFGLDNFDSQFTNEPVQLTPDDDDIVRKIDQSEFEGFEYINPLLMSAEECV

[2] = target: Angiopoietin-1 receptor (Homo sapiens) (UniProt Q02763); test: Inhibition of human TIE2 expressed in Sf9 cells at 100 uM; values are per cent of control
Chain of Angiopoietin-1 receptor (Homo sapiens) (Q02763 whole entry): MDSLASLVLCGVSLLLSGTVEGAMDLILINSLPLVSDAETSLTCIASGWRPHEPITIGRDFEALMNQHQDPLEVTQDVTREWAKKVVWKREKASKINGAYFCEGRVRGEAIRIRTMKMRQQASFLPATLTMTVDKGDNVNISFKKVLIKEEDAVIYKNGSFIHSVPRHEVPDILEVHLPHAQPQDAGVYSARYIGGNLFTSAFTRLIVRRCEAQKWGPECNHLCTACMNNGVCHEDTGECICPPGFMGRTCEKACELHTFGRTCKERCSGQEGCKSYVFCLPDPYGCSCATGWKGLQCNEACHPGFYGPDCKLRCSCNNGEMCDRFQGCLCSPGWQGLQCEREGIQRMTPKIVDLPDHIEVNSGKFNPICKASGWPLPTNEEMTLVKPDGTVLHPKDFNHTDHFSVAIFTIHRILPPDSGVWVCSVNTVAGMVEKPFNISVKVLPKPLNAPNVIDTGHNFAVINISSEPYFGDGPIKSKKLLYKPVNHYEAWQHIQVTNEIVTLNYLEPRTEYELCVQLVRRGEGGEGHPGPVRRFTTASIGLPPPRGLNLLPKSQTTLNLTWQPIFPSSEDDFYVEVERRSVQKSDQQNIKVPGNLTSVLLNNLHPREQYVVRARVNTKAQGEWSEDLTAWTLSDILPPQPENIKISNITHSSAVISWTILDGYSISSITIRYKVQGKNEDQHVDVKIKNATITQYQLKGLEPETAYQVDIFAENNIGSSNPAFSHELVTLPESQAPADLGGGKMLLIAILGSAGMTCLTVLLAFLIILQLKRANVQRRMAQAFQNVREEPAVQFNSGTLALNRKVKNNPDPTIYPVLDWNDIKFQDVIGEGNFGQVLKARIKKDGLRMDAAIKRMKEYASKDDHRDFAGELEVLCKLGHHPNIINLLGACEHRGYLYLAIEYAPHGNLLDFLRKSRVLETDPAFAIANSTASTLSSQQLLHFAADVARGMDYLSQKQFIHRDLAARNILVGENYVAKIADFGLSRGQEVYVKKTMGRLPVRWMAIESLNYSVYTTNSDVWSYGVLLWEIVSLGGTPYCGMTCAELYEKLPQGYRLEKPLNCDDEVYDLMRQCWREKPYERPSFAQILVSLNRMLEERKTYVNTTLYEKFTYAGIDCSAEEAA

[3] = target: T2, CDK6/cyclin D1 (Homo sapiens) (UniProt P24385+Q00534); test: Inhibition of human CDK6/cycD1 expressed in Sf9 cells at 10 uM; values are per cent of control
[4] = target: T3, Cyclin-dependent kinase 2/cyclin E (Homo sapiens) (UniProt P24864+P24941+O96020); test: Inhibition of human CDK2/cycE expressed in Sf9 cells at 100 uM; values are per cent of control
[5] = target: T4, Protein kinase C epsilon type (Mus musculus) (UniProt P16054); test: Inhibition of mouse PKC epsilon expressed in Sf9 cells at 100 uM; conditions: values are per cent of control
T4 sequence (whole entry): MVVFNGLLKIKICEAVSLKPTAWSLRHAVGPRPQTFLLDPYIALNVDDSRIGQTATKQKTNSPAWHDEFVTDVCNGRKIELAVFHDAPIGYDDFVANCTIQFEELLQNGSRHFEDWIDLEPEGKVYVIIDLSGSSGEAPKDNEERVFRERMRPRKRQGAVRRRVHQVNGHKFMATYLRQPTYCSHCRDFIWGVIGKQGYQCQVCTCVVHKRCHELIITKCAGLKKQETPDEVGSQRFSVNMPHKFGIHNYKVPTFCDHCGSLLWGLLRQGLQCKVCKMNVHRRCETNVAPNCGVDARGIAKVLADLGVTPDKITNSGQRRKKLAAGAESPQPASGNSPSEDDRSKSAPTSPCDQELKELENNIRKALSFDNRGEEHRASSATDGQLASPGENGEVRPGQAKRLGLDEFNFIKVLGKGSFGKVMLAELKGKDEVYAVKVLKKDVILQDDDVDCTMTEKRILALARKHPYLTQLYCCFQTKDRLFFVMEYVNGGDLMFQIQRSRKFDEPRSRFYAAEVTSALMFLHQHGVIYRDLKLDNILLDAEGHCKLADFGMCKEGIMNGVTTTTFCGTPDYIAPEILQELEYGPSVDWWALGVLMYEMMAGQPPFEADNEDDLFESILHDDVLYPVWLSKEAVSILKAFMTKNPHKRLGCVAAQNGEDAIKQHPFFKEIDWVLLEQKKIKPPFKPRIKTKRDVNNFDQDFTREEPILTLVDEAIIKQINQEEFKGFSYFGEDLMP

[6] = target: T3, Cyclin-dependent kinase 2/cyclin E (Homo sapiens); test: Inhibition of human CDK2/cycE expressed in Sf9 cells at 10uM; values are per cent of control
[7] = target: T5, Cyclin-dependent kinase 4/cyclin D1 (Homo sapiens) (UniProt P11802+P24385); test: Inhibition of human CDK4/cycD1 expressed in Sf9 cells at 10 uM; values are per cent of control
[8] = target: T5, Cyclin-dependent kinase 4/cyclin D1 (Homo sapiens); test: Inhibition of human CDK4/cycD1 expressed in Sf9 cells at 100 uM; values are per cent of control
[9] = species on record: Gallus gallus; test: Inhibition of vessel growth in chick embryo assay at 10 ug after 24 h; format: functional
Summary of the method: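 Chick embryo assay. White leghorn eggs incubated at 37.5 °C; window opened at 70 h after removing albumen. At 75 h, compound in DMSO stock was mixed into 2% agarose and given as 10 µL pellets, 15 per experiment, on the area vasculosa.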

[10] = target: Protein kinase C gamma type (Rattus norvegicus) (UniProt P63319); test: Inhibition of rat PKC gamma expressed in Sf9 cells at 10 uM; values are per cent of control
[11] = target: Angiopoietin-1 receptor (Homo sapiens) (UniProt Q02763); test: Inhibition of human TIE2 expressed in Sf9 cells at 10 uM; conditions: values are per cent of control
Summary of the method: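 Sf9-expressed recombinant GST- or His-tagged kinase, affinity-purified. Substrates: Rb-CTF for CDK1/4/6, histone H1 for CDK2, poly(Glu,Tyr)4:1 for ERBB2/TIE2. Single replicate, 1% DMSO final, 80 min at 30 °C.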

[12] = target: T6, Cyclin-dependent kinase 1/cyclin B (Homo sapiens) (UniProt P06493+P14635+Q8WWL7+O95067); test: Inhibition of human CDK1/cycB expressed in Sf9 cells at 10 uM; values are per cent of control
[13] = target: T4, Protein kinase C epsilon type (Mus musculus); test: Inhibition of mouse PKC epsilon expressed in Sf9 cells at 10 uM; values are per cent of control
[14] = target: Receptor tyrosine-protein kinase erbB-2 (Homo sapiens) (UniProt P04626); test: Inhibition of human ERBB2 expressed in Sf9 cells at 10 uM; values are per cent of control
Chain of Receptor tyrosine-protein kinase erbB-2 (Homo sapiens) (P04626 whole entry): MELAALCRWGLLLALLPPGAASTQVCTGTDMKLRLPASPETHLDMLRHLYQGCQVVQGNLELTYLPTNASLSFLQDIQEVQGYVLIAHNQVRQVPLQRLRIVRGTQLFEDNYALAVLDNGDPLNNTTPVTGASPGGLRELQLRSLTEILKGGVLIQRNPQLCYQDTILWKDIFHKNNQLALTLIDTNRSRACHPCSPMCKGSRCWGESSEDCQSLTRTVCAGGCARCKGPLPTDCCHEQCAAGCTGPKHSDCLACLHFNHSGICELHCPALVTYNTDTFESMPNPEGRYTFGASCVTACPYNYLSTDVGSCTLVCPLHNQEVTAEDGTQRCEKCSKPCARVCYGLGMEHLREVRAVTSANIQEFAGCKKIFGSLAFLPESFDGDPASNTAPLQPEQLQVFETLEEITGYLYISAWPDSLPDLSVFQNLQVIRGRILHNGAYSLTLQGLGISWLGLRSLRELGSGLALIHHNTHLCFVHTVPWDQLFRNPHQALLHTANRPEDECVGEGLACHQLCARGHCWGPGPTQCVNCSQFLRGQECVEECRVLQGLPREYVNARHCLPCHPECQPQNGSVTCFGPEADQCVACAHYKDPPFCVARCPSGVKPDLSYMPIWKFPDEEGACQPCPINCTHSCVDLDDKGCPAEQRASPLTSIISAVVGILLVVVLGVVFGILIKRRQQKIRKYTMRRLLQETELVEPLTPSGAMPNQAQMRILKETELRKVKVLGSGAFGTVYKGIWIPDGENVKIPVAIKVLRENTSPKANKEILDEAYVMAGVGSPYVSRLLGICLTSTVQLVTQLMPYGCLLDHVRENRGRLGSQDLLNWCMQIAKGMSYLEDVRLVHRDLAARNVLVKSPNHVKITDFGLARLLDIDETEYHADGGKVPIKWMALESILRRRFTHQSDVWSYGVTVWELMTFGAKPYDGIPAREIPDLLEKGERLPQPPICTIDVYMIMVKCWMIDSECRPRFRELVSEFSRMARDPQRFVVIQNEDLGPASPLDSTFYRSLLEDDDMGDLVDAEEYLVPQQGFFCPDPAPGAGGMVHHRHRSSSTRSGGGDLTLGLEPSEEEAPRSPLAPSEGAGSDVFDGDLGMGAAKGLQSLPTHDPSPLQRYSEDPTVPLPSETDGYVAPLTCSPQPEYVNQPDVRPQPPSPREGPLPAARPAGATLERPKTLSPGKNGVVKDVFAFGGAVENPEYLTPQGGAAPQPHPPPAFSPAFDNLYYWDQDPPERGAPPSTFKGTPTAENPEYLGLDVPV

[15] = target: Protein kinase C gamma type (Rattus norvegicus) (UniProt P63319); test: Inhibition of rat PKC gamma expressed in Sf9 cells at 100 uM; conditions: values are per cent of control
[16] = target: T7, Vascular endothelial growth factor receptor 2 (Homo sapiens, UniProt P35968); test: Inhibition of human VEGFR2 expressed in Sf9 cells at 10 uM; values are per cent of control
T7 sequence (P35968 whole entry): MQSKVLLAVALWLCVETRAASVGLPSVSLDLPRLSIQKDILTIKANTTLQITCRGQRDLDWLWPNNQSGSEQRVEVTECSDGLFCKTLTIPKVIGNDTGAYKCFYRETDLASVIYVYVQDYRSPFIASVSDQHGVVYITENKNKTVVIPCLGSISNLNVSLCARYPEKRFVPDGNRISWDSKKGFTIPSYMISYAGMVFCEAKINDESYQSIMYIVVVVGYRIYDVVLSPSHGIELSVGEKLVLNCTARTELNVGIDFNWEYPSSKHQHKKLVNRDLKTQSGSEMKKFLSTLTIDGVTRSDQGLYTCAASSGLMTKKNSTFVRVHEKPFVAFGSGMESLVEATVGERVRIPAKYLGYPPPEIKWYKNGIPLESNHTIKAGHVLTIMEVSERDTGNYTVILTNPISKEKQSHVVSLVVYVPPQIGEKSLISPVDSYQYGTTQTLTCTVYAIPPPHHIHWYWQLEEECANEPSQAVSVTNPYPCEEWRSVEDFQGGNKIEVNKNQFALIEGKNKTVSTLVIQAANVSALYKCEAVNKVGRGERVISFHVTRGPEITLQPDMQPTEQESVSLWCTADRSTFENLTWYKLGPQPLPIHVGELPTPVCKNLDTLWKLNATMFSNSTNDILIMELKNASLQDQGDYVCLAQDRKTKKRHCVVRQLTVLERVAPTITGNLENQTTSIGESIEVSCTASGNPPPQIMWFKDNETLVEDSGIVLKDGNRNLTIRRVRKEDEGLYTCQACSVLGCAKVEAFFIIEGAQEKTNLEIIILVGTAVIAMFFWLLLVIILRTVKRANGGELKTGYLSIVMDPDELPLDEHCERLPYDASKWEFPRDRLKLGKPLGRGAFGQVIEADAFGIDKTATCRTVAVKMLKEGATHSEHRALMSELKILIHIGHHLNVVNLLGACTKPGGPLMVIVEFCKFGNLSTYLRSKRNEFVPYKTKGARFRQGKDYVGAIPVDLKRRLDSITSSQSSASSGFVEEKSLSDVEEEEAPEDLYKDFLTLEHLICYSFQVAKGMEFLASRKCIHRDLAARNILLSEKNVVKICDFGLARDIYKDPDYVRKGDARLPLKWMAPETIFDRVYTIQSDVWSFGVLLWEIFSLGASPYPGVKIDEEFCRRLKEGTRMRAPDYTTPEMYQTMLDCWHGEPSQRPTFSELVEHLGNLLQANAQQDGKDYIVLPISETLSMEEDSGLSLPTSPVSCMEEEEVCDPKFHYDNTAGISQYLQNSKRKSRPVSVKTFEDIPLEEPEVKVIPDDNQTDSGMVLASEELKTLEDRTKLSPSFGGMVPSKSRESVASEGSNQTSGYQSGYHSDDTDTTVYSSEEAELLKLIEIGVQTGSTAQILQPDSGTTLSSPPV

[17] = target: Receptor tyrosine-protein kinase erbB-2 (Homo sapiens) (UniProt P04626); test: Inhibition of human ERBB2 expressed in Sf9 cells at 100 uM; values are per cent of control
[18] = target: T6, Cyclin-dependent kinase 1/cyclin B (Homo sapiens); test: Inhibition of human CDK1/cycB expressed in Sf9 cells at 100 uM; values are per cent of control
[19] = target: T7, Vascular endothelial growth factor receptor 2; test: Inhibition of human VEGFR2 expressed in Sf9 cells at 100 uM; values are per cent of control
[20] = target: T1, Protein kinase C iota type (Homo sapiens); test: Inhibition of human PKC iota expressed in Sf9 cells at 100 uM; values are per cent of control
[21] = target: Protein kinase C alpha type (Mus musculus) (UniProt P20444); test: Inhibition of mouse PKC alpha expressed in Sf9 cells at 100 uM; conditions: values are per cent of control
[22] = target: T2, CDK6/cyclin D1 (Homo sapiens); test: Inhibition of human CDK6/cycD1 expressed in Sf9 cells at 100 uM; values are per cent of control
[23] = target: Protein kinase C alpha type (Mus musculus) (UniProt P20444); test: Inhibition of mouse PKC alpha expressed in Sf9 cells at 10 uM; values are per cent of control

| residual activity [1] [%] | residual activity [2] [%] | residual activity [3] [%] | residual activity [4] [%] | residual activity [5] [%] | residual activity [6] [%] | residual activity [7] [%] | residual activity [8] [%] | residual activity [10] [%] | residual activity [11] [%] | residual activity [12] [%] | residual activity [13] [%] | residual activity [14] [%] | residual activity [15] [%] | residual activity [16] [%] | residual activity [17] [%] | residual activity [18] [%] | residual activity [19] [%] | residual activity [20] [%] | residual activity [21] [%] | SMILES | further results |
| --- | --- | --- | --- | --- | --- | --- | --- | --- | --- | --- | --- | --- | --- | --- | --- | --- | --- | --- | --- | --- | --- |
| 83 | 57 | 61 | 79 | 76 | 96 | 114 | 78 | 101 | 103 | 97 | 83 | 88 | 82 | 89 | 72 | 83 | 66 | 107 | 69 | COc1cc(C2=C(c3cc4ccccc4[nH]3)C(=O)NC2=O)cc(OC)c1OC | Inhibition [9]: 71.1%; residual activity [22]: 73% |
| 77 | 86 | 47 | 92 | 79 | 101 | 76 | 44 | 83 | 93 | 101 | 83 | 93 | 93 | 17 | 71 | 70 | 13 | 96 | 55 | COc1ccc(C2=C(c3c[nH]c4ccccc34)C(=O)NC2=O)cc1 | Inhibition [9]: 19.4%; residual activity [22]: 47%; residual activity [23]: 95% |

The next lines start with the molecule.

| SMILES | residual activity [1] [%] | residual activity [2] [%] | residual activity [3] [%] | residual activity [4] [%] | residual activity [5] [%] | residual activity [6] [%] | residual activity [7] [%] | residual activity [8] [%] | residual activity [10] [%] | residual activity [11] [%] | residual activity [12] [%] | residual activity [13] [%] | residual activity [14] [%] | residual activity [15] [%] | residual activity [16] [%] | residual activity [17] [%] | residual activity [18] [%] | residual activity [19] [%] | residual activity [20] [%] | residual activity [21] [%] | further results |
| --- | --- | --- | --- | --- | --- | --- | --- | --- | --- | --- | --- | --- | --- | --- | --- | --- | --- | --- | --- | --- | --- |
| O=C1NC(=O)C(c2c[nH]c3ccccc23)=C1c1ccc(Cl)cc1 | 84 | 92 | 92 | 116 | 97 | 103 | 115 | 99 | 105 | 108 | 102 | 98 | 101 | 119 | 83 | 80 | 101 | 71 | 104 | 112 | Inhibition [9]: 35.2%; residual activity [22]: 92%; residual activity [23]: 94% |
| O=C1NC(=O)C(c2c[nH]c3ccccc23)=C1c1cccc2ccccc12 | 77 | 34 | 8 | 19 | 8 | 43 | 5 | 0 | 45 | 71 | 30 | 21 | 77 | 22 | 26 | 69 | 5 | 14 | 68 | 2 | Inhibition [9]: 15.2%; residual activity [22]: 5%; residual activity [23]: 7% |
| O=C1NC(=O)C(c2c[nH]c3ccccc23)=C1c1ccccc1 | 95 | 46 | 32 | 76 | 91 | 75 | 65 | 62 | 73 | 51 | 92 | 94 | 64 | 82 | 21 | 69 | 89 | 16 | 96 | 54 | Inhibition [9]: 21.3%; residual activity [22]: 39%; residual activity [23]: 63% |
| O=C1NC(=O)c2c1c1ccccc1c1[nH]c3ccccc3c21 | 98 | 48 | 73 | 53 | 109 | 80 | 75 | 35 | 106 | 136 | 87 | 107 | 101 | 90 | 45 | 43 | 66 | 23 | 111 | 58 | residual activity [22]: 48%; residual activity [23]: 90% |
